Test results taken from ChEMBL document CHEMBL1126631, “Synthesis and biological activities of angiotensin II, Sarilesin, and Sarmesin analogues containing Aze or Pip at position 7” (J Med Chem, 1993).

Key:
[1] = molecular target: Angiotensin II receptor (Rattus norvegicus) (UniProt P29089+P25095+P35351); assay: Evaluated for its agonistic activity using rat uterus bioassay in Dawley rats (% of ANG II); format: functional, tissue-based
Summary of the method: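 Defatted uterine horns from diethylstilbestrol-primed virgin Sprague–Dawley rats (150–250 g), suspended under 1-g tension in a 3-mL oxygenated bath (150 mM NaCl, 5.6 mM KCl, 0.18 mM NaHCO3, 1.4 mM glucose, pH 7.0). Isotonic contractions recorded; activity found by matching the response to an equivalent human ANGII response. Values are means of the stated number of experiments.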

Angiotensin II receptor = molecular target: T1, Angiotensin II receptor (Rattus norvegicus, UniProt P29089+P25095+P35351); assay: Antagonistic activity (pA2) was determined as the negative logarithm of the concentration required to reduce the response to an EC50 dose of ANG II to the response to half the EC50.; format: functional
T1 sequence (P29089 whole entry): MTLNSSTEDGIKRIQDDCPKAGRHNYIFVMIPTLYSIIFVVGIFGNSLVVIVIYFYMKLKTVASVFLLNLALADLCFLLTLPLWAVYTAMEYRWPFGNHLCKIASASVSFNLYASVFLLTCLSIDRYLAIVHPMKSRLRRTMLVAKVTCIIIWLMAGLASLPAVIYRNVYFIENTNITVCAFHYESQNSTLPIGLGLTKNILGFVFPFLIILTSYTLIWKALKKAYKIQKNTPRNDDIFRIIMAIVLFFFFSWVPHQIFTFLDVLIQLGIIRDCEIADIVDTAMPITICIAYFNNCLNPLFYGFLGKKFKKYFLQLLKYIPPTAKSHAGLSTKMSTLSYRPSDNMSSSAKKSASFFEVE
T1 sequence (P25095 whole entry): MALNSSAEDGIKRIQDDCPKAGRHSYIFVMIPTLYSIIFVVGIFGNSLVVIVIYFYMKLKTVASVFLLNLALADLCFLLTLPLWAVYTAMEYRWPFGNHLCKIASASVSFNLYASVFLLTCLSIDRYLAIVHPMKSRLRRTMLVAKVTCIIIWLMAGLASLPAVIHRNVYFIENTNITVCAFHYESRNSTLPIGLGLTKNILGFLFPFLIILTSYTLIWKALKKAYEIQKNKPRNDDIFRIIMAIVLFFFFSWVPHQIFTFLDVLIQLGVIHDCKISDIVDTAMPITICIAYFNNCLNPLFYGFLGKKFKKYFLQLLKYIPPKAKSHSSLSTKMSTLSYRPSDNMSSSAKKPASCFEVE
T1 sequence (P35351 whole entry): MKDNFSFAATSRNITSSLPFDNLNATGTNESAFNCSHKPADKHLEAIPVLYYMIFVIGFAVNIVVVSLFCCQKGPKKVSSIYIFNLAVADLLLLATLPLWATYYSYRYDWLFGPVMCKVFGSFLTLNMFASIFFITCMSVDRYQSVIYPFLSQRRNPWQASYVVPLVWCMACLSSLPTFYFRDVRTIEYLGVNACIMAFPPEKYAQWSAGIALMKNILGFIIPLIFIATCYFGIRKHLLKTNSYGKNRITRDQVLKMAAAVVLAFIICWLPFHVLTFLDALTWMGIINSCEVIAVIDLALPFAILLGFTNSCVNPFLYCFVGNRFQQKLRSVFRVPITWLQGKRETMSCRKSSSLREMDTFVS
Summary of the method: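 Isolated uterine horns (defatted) from diethylstilbestrol-primed virgin Sprague–Dawley rats (150–250 g), held under 1-g tension in a 3-mL bath of 150 mM NaCl, 5.6 mM KCl, 0.18 mM NaHCO3, 1.4 mM glucose, pH 7.0, oxygenated. Isotonic contractions recorded. Human ANGII as standard; values are means of the stated number of experiments.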

Agonist activity [1]	pA2 (Angiotensin II receptor)	SMILES
65		CC[C@H](C)[C@H](NC(=O)[C@H](Cc1ccc(O)cc1)NC(=O)[C@@H](NC(=O)[C@H](CCCN=C(N)N)NC(=O)C(C)(C)N)C(C)C)C(=O)N[C@@H](Cc1c[nH]cn1)C(=O)N1CCCC[C@@H]1C(=O)N[C@@H](Cc1ccccc1)C(=O)O
	6.5	CC[C@H](C)[C@H](NC(=O)[C@H](Cc1ccc(OC)cc1)NC(=O)[C@@H](NC(=O)[C@H](CCCN=C(N)N)NC(=O)CNC)C(C)C)C(=O)N[C@@H](Cc1c[nH]cn1)C(=O)N1CCCC[C@H]1C(=O)N[C@@H](Cc1ccccc1)C(=O)O
< 0.1		CC[C@@H](C)[C@H](NC(=O)[C@H]1CCCCN1C(=O)[C@H](Cc1c[nH]cn1)NC(=O)[C@@H](NC(=O)[C@H](Cc1ccc(O)cc1)NC(=O)[C@@H](NC(=O)[C@H](CCCN=C(N)N)NC(=O)CNC)C(C)C)[C@@H](C)CC)C(=O)O
	7.7	CC[C@H](C)[C@H](NC(=O)[C@H](Cc1ccc(OC)cc1)NC(=O)[C@@H](NC(=O)[C@H](CCCN=C(N)N)NC(=O)CNC)C(C)C)C(=O)N[C@@H](Cc1c[nH]cn1)C(=O)N1CCC[C@H]1C(=O)N[C@@H](Cc1ccccc1)C(=O)O
	< 5	CC[C@H](C)[C@H](NC(=O)[C@H](Cc1ccc(OC)cc1)NC(=O)[C@@H](NC(=O)[C@@H](N)CCCN=C(N)N)C(C)C)C(=O)N[C@@H](Cc1c[nH]cn1)C(=O)N1CCCC[C@H]1C(=O)N[C@@H](Cc1ccccc1)C(=O)O
0.1		CC[C@H](C)[C@H](NC(=O)[C@@H]1CCCN1C(=O)[C@H](Cc1c[nH]cn1)NC(=O)[C@@H](NC(=O)[C@H](Cc1ccc(O)cc1)NC(=O)[C@@H](NC(=O)[C@H](CCCN=C(N)N)NC(=O)CNC)C(C)C)[C@@H](C)CC)C(=O)O
160		CC[C@H](C)[C@H](NC(=O)[C@H](Cc1ccc(O)cc1)NC(=O)[C@@H](NC(=O)[C@H](CCCN=C(N)N)NC(=O)CNC)C(C)C)C(=O)N[C@@H](Cc1c[nH]cn1)C(=O)N1CCC[C@H]1C(=O)N[C@@H](Cc1ccccc1)C(=O)O
	< 5	CC[C@H](C)[C@H](NC(=O)[C@H](Cc1ccc(OC)cc1)NC(=O)[C@@H](NC(=O)[C@@H](N)CCCN=C(N)N)C(C)C)C(=O)N[C@@H](Cc1c[nH]cn1)C(=O)N1CC[C@H]1C(=O)N[C@@H](Cc1ccccc1)C(=O)O
	7.1	CC[C@H](C)[C@H](NC(=O)[C@@H]1CCN1C(=O)[C@H](Cc1c[nH]cn1)NC(=O)[C@@H](NC(=O)[C@H](Cc1ccc(O)cc1)NC(=O)[C@@H](NC(=O)[C@H](CCCN=C(N)N)NC(=O)C(C)(C)N)C(C)C)[C@@H](C)CC)C(=O)O
184		CC[C@H](C)[C@H](NC(=O)[C@H](Cc1ccc(O)cc1)NC(=O)[C@@H](NC(=O)[C@H](CCCN=C(N)N)NC(=O)CNC)C(C)C)C(=O)N[C@@H](Cc1c[nH]cn1)C(=O)N1CCCC[C@@H]1C(=O)N[C@@H](Cc1ccccc1)C(=O)O
	7.9	CC[C@H](C)[C@H](NC(=O)[C@@H]1CCN1C(=O)[C@H](Cc1c[nH]cn1)NC(=O)[C@@H](NC(=O)[C@H](Cc1ccc(O)cc1)NC(=O)[C@@H](NC(=O)[C@H](CCCN=C(N)N)NC(=O)CNC)C(C)C)[C@@H](C)CC)C(=O)O
34		CC[C@H](C)[C@H](NC(=O)[C@H](Cc1ccc(O)cc1)NC(=O)[C@@H](NC(=O)[C@H](CCCN=C(N)N)NC(=O)C(C)(C)N)C(C)C)C(=O)N[C@@H](Cc1c[nH]cn1)C(=O)N1CCC1C(=O)N[C@@H](Cc1ccccc1)C(=O)O (stereo not given in full)
98		CC[C@H](C)[C@H](NC(=O)[C@H](Cc1ccc(O)cc1)NC(=O)[C@@H](NC(=O)[C@H](CCCN=C(N)N)NC(=O)CNC)C(C)C)C(=O)N[C@@H](Cc1c[nH]cn1)C(=O)N1CCC1C(=O)N[C@@H](Cc1ccccc1)C(=O)O (stereo not given in full)
	8.3	CC[C@H](C)[C@H](NC(=O)[C@@H]1CCCCN1C(=O)[C@H](Cc1c[nH]cn1)NC(=O)[C@@H](NC(=O)[C@H](Cc1ccc(O)cc1)NC(=O)[C@@H](NC(=O)[C@H](CCCN=C(N)N)NC(=O)CNC)C(C)C)[C@@H](C)CC)C(=O)O
< 0.1		CC[C@@H](C)[C@H](NC(=O)[C@H]1CCCCN1C(=O)[C@H](Cc1c[nH]cn1)NC(=O)[C@@H](NC(=O)[C@H](Cc1ccc(O)cc1)NC(=O)[C@@H](NC(=O)[C@H](CCCN=C(N)N)NC(=O)C(C)(C)N)C(C)C)[C@@H](C)CC)C(=O)O
	7.4	CC[C@H](C)[C@H](NC(=O)[C@H](Cc1ccc(OC)cc1)NC(=O)[C@@H](NC(=O)[C@H](CCCN=C(N)N)NC(=O)CNC)C(C)C)C(=O)N[C@@H](Cc1c[nH]cn1)C(=O)N1CC[C@H]1C(=O)N[C@@H](Cc1ccccc1)C(=O)O
< 0.1		CC[C@@H](C)[C@H](NC(=O)C1CCN1C(=O)[C@H](Cc1c[nH]cn1)NC(=O)[C@@H](NC(=O)[C@H](Cc1ccc(O)cc1)NC(=O)[C@@H](NC(=O)[C@H](CCCN=C(N)N)NC(=O)CNC)C(C)C)[C@@H](C)CC)C(=O)O (stereo not given in full)
< 0.1		CC[C@@H](C)[C@H](NC(=O)C1CCN1C(=O)[C@H](Cc1c[nH]cn1)NC(=O)[C@@H](NC(=O)[C@H](Cc1ccc(O)cc1)NC(=O)[C@@H](NC(=O)[C@H](CCCN=C(N)N)NC(=O)C(C)(C)N)C(C)C)[C@@H](C)CC)C(=O)O (stereo not given in full)
	7.6	CC[C@H](C)[C@H](NC(=O)[C@@H]1CCCCN1C(=O)[C@H](Cc1c[nH]cn1)NC(=O)[C@@H](NC(=O)[C@H](Cc1ccc(O)cc1)NC(=O)[C@@H](NC(=O)[C@H](CCCN=C(N)N)NC(=O)C(C)(C)N)C(C)C)[C@@H](C)CC)C(=O)O
35		CC[C@H](C)[C@H](NC(=O)[C@H](Cc1ccc(O)cc1)NC(=O)[C@@H](NC(=O)[C@@H](N)CCCN=C(N)N)C(C)C)C(=O)N[C@@H](Cc1c[nH]cn1)C(=O)N1CCC1C(=O)N[C@@H](Cc1ccccc1)C(=O)O (stereo not given in full)
